Here are results for eight compounds from ChEMBL document CHEMBL1773068, “Drug to genome to drug: discovery of new antiplasmodial compounds” (J Med Chem, 2011).

Experiment [1] deals with Plasmodium falciparum. Nature of the experiment: Antiplasmodial activity against chloroquine-susceptible Plasmodium falciparum GHA strain infected in human erythrocytes after 72 hrs by spectrophotometry. The class given is functional, organism-based. An outline of the steps: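 P. falciparum cultured in human A+ erythrocytes in RPMI-1640 with 10% human serum, 37 °C, low oxygen (3% O2, 4% CO2, 93% N2). Infected red cell suspension (1% parasitemia, 2% hematocrit) incubated with compounds 72 h, then frozen. Growth read by Malstat method: NBT/PES added, 2 h in dark, absorbance at 655 nm. IC50 from duplicate determinations.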

For experiment [2], the system named is Plasmodium falciparum. The experiment is described as follows: Inhibition of Plasmodium falciparum GHA strain PDE assessed as inhibition of cGMP hydrolysis at 20 uM after 6 hrs by time resolved fluorescence resonance energy transfer-based assay. An outline of the steps: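 Parasite lysate (2 μL, ~400 000 parasites) incubated with cGMP (150 nM) and inhibitor at 20 μM (4% DMSO final) for 6 h at 37 °C. Buffer: 50 mM Tris-HCl pH 7.4, 6 mM MgCl2, 1 mM MnCl2, 4 mM DTT. Residual cGMP measured by competitive HTRF (d2-labelled cGMP vs anti-cGMP cryptate), 665/620 nm ratio after 1 h at room temperature. Duplicates, each read twice.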

For experiment [3], the system named is Plasmodium falciparum. The experiment is described as follows: Inhibition of Plasmodium falciparum GHA strain PDE assessed as inhibition of cAMP hydrolysis at 20 uM after 6 hrs by time resolved fluorescence resonance energy transfer-based assay. An outline of the steps:
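Parasite lysate (2 μL, ~400 000 parasites) incubated with cAMP (150 nM) and inhibitor at 20 μM (4% DMSO final) for 6 h at 37 °C. Buffer: 50 mM Tris-HCl pH 7.4, 6 mM MgCl2, 1 mM MnCl2, 4 mM DTT. Residual cAMP measured by competitive HTRF (d2-labelled cAMP vs anti-cAMP cryptate), 665/620 nm ratio after 1 h at room temperature. Duplicates, each read twice.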

A further experiment has as its system MRC5. Nature of the experiment: Cytotoxicity against human MRC5 SV2 cells after 72 hrs. The class given is cell-based. The note with it: MRC5, 72 h. A digest of the protocol:
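MRC-5 SV2 human fetal lung fibroblasts grown in MEM with L-glutamine, NaHCO3 and 5% FCS at 37 °C, 5% CO2. 10^4 cells/well seeded onto prediluted compounds, 72 h at 37 °C. Viability by resazurin added for 24 h, fluorescence at ex 530/em 590 nm. IC50 from duplicate determinations.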

Calls of active or inactive are those of the source. No cut-off for these calls is given here.

In the case of `CCCOc1ccccc1-c1nc2[nH]nnc2c(=O)[nH]1` [ZAPRINAST], the IC50 in the experiment on Plasmodium falciparum [1] (read-out: IC50) stood at 35 µM. Also, the inhibition result in the experiment with Plasmodium falciparum [2] and in the experiment with Plasmodium falciparum [3] was “Active” each time.

For `O=C1[C@H]2Cc3c([nH]c4ccccc34)[C@@H](c3ccc4c(c3)OCO4)N2C(=O)CN1C1CCN(Cc2ccccc2)CC1`, the IC50 with Plasmodium falciparum [1] (read-out: IC50) was found to be 1 µM; with MRC5, 7 µM. Further, in the experiment on Plasmodium falciparum [2], the inhibition came out at 60%. In addition, in the experiment on Plasmodium falciparum [3], the inhibition result is “Active”.

`OCCN(CCO)c1nc(N2CCCCC2)c2nc(N(CCO)CCO)nc(N3CCCCC3)c2n1` [DIPYRIDAMOLE]: the IC50 in the experiment on Plasmodium falciparum [1] (read-out: IC50) came to 64 µM. The inhibition result in the experiment with Plasmodium falciparum [2] and with Plasmodium falciparum [3] was “Active” throughout.

As for `O=C1[C@H]2Cc3c([nH]c4ccccc34)[C@@H](c3ccc4c(c3)OCO4)N2C(=O)CN1[C@@H]1CCN(Cc2ccccc2)C1`, the IC50 in the experiment on Plasmodium falciparum [1] (read-out: IC50) is 0.5 µM; in the experiment on Plasmodium falciparum [1] (read-out: pIC50 (converted)) it was 0.501 µM; in the experiment with MRC5, 10 µM. In addition, the inhibition in the experiment on Plasmodium falciparum [2] was 60%. The inhibition result with Plasmodium falciparum [3] was “Active”.

For `O=C1[C@H]2Cc3c([nH]c4ccc(F)cc34)[C@@H](c3ccc4c(c3)OCO4)N2C(=O)CN1[C@@H]1CCN(Cc2ccccc2)C1` (mixture of isomers), the IC50 with Plasmodium falciparum [1] (read-out: IC50) was 1.7 µM; in the experiment with MRC5, 17.8 µM.

For `NCCCC[C@H]1NC(=O)[C@H]2Cc3c([nH]c4ccccc34)[C@@H](c3ccc4c(c3)OCO4)N2C1=O`, the IC50 in the experiment on Plasmodium falciparum [1] (read-out: IC50) was 4 µM; in the experiment with MRC5, over 64 µM.

Turning to `O=C1[C@H]2Cc3c([nH]c4ncccc34)[C@@H](c3ccc4c(c3)OCO4)N2C(=O)CN1[C@@H]1CCN(Cc2ccccc2)C1`, the IC50 with Plasmodium falciparum [1] (read-out: IC50) came to 0.97 µM; in the experiment with MRC5 it was 22 µM.

In the case of `O=C1[C@H]2Cc3c([nH]c4ccccc34)[C@@H](c3ccc4c(c3)OCO4)N2C(=O)CN1c1cccnc1`, the values for the IC50 in the experiment with Plasmodium falciparum [1] (read-out: IC50) and in the experiment with MRC5 were 22 µM and over 64 µM, respectively.

The term inhibition denotes the change of the read-out against control, counted positive when it falls.
